Calls of active or inactive are those of the source. The rule behind the calls is not given here.
What was measured:
[1] = target: T1, Gastrin/cholecystokinin type B receptor (Rattus norvegicus) (UniProt P30553); assay: Antagonist activity against CCK2 receptor estimated from single shifts of pentagastrin concentration-effect curves in the isolated rat stomach; […]; assay type: functional, tissue-based
T1 sequence (whole entry): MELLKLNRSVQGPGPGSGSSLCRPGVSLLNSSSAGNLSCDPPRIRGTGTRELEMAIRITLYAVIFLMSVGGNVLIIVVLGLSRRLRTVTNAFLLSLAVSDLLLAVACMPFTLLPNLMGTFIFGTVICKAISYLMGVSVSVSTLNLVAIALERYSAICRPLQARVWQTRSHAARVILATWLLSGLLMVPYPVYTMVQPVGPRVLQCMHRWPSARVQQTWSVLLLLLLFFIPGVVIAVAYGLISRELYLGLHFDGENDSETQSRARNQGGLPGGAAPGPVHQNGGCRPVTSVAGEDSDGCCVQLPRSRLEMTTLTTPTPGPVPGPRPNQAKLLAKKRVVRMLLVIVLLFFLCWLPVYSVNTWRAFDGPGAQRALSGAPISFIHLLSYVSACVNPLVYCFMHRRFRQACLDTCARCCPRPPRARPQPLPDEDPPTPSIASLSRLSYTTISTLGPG

[2] = target: T2, Cholecystokinin receptor type A (Cavia porcellus, UniProt Q63931); assay: Concentration required to inhibit the binding of 20 pM [125I]BH-CCK-8S radioligand to guinea pig pancreas CCK1 receptor
T2 sequence (Q63931 whole entry): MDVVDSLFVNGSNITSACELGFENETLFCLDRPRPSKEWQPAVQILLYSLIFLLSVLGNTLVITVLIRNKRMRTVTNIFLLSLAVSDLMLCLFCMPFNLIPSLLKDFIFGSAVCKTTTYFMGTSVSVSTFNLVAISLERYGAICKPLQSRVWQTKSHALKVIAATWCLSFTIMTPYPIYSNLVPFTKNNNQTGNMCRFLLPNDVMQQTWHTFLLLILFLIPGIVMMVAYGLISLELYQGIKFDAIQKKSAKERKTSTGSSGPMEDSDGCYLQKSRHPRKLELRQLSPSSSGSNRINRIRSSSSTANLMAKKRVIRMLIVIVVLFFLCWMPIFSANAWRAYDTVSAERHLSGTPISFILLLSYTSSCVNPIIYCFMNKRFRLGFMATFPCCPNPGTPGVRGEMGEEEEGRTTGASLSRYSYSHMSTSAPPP
Outline: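 CCK1 sites on guinea pig pancreatic cells. Competition with 20 pM [125I]BH-CCK-8S, reported as pKI. At least three separate experiments give ± SEM. Where only two experiments were run, no error is given (approximate SEM 0.1 log units).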

[3] = target: T3, Gastrin/cholecystokinin type B receptor (Mus musculus, UniProt P56481); assay: Concentration required to inhibit the binding of 20 pM [125I]-BH-CCK-8S radioligand to mouse cortical membrane CCK2 receptor
T3 sequence (P56481 whole entry): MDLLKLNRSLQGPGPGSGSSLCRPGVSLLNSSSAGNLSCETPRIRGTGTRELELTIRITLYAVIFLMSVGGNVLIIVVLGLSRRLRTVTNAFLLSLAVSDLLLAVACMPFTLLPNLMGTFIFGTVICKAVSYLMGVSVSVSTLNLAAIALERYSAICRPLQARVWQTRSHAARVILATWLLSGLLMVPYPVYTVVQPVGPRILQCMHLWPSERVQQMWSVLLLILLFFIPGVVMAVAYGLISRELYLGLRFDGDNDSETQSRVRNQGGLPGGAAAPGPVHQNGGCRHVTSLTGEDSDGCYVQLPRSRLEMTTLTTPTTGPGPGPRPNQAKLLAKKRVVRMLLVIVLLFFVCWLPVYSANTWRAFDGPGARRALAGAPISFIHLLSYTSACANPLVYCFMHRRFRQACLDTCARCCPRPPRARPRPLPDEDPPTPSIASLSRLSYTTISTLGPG
Outline: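 Mouse cerebral cortex homogenates. Competition with 20 pM [125I]BH-CCK-8S for CCK2 sites, reported as pKI. At least three separate experiments give ± SEM. Where only two experiments were run, no error is given (approximate SEM 0.1 log units).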

[4] = Lipophilicity was measured in octanol/buffer (pH 7.4); assay type: physicochemical
Outline: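 log D from partition between octanol and buffer at pH 7.4, given ± error.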

[5] = target: T4, Gastrin/cholecystokinin type B receptor (Canis lupus familiaris) (UniProt P30552); assay: Percent inhibition (i.v., 1.0 mg/Kg) against dog CCK2 receptor
T4 sequence (whole entry): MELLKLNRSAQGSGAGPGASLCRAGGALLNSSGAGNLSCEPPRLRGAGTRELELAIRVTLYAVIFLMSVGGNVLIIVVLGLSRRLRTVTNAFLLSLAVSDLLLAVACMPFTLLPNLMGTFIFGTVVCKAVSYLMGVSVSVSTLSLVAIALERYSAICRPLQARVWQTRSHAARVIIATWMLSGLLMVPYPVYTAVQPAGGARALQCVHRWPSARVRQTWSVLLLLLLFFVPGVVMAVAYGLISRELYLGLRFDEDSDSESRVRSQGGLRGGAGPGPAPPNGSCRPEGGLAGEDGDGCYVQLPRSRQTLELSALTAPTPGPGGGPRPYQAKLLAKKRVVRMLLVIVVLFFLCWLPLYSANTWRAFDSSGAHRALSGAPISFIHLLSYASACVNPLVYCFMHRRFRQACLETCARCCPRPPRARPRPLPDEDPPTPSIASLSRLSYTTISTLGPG
Outline: (§1)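 Conscious dogs given a bolus iv or intraduodenally during pentagastrin-stimulated acid secretion. Result is the peak percentage inhibition of acid output in the first four collection periods (1 h) after dosing, ± SEM, with the number of replicates stated.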

[6] = target: T5, Gastrin/cholecystokinin type B receptor (Canis lupus familiaris, UniProt P30552); assay: Concentration required to inhibit the binding of [125I]-BH-CCK-8S radioligand to canine gastric mucosa CCK2 receptor
T5 sequence (P30552 whole entry): T4 sequence (whole entry)
Outline: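 Canine gastric mucosa. Competition with [125I]BH-CCK-8S for CCK2 binding sites, reported as pIC50 ± SEM.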

[7] = target: T6, Gastrin/cholecystokinin type B receptor (Rattus norvegicus, UniProt P30553); assay: Antagonist activity against CCK2 receptor estimated from single shifts of pentagastrin concentration-effect curves in the isolated rat stomach; assay type: functional, tissue-based; conditions: read-out: pA2 (converted)
T6 sequence (P30553 whole entry): T1 sequence (whole entry)

[8] = target: T4, Gastrin/cholecystokinin type B receptor (Canis lupus familiaris); assay: Percent inhibition (i.v., 3.0 mg/Kg) against dog CCK2 receptor; outline: as §1

Row | SMILES | Ki [2] [µM] | Ki [3] [µM] | also measured
1 | O=C(O)c1cccc(NC(=O)c2cc(-c3ccccc3)[nH]c2CCC23CC4CC(CC(C4)C2)C3)c1 | 2.09 |  | pA2 [1]: inactive
2 | O=C(O)c1cccc(NC(=O)c2nc(C34CCC(CC3)CC4)[nH]c2COC23CC4CC(CC(C4)C2)C3)c1 | 0.776 | 0.0275 | 
3 | O=C(O)c1cccc(NC(=O)c2nc(C3CCCCC3)[nH]c2COC23CC4CC(CC(C4)C2)C3)c1 | 0.562 | 0.0135 | logD [4]: 2.73; inhibition [5]: 76%; IC50 [6]: 0.0195 µM
4 | Cc1ccccc1-c1nc(CCC23CC4CC(CC(C4)C2)C3)c(C(=O)Nc2ccc(N(C)C)c(C(=O)O)c2)[nH]1 | 0.794 |  | 
5 | CC1(c2nc(C(=O)Nc3cccc(C(=O)O)c3)c(CCC34CC5CC(CC(C5)C3)C4)[nH]2)CCCCC1 | 0.562 |  | 
6 | Cc1ccccc1-c1nc(C(=O)Nc2cccc(C(=O)O)c2)c(CC23CC4CC(CC(C4)C2)C3)[nH]1 |  |  | pA2 [1]: inactive
7 | Cc1cc(C)c(-c2nc(C(=O)Nc3cccc(C(=O)O)c3)c(COC34CC5CC(CC(C5)C3)C4)[nH]2)c(C)c1 | 0.537 | 0.0138 | logD [4]: 3.02; inhibition [5]: 61%; IC50 [6]: 0.0631 µM
8 | COc1ccc(NC(=O)c2[nH]c(-c3ccccc3C)nc2CCC23CC4CC(CC(C4)C2)C3)cc1C(=O)O |  |  | pA2 [1]: inactive
9 | O=C(O)c1cccc(NC(=O)c2[nH]c(C34CCC(CC3)CC4)nc2CCC23CC4CC(CC(C4)C2)C3)c1 | 0.324 | 0.0204 | 
10 | CCCc1nc(C(=O)Nc2cccc(C(=O)O)c2)c(CCC23CC4CC(CC(C4)C2)C3)[nH]1 | 1.12 |  | 
11 | Cc1ccccc1-c1nc(C(=O)Nc2ccc(F)c(C(=O)O)c2)c(CCC23CC4CC(CC(C4)C2)C3)[nH]1 | 0.562 |  | 
12 | O=C(O)c1cccc(NC(=O)c2[nH]c(-c3ccc4ccccc4c3)nc2CC2CCCCCC2)c1 | 2.51 |  | pA2 [1]: inactive
13 | Cc1ccccc1-c1nc(C(=O)Nc2cccc(C(=O)O)c2)c(CCC23CC4CC(CC(C4)C2)C3)[nH]1 | 0.661 |  | 
14 | CC(C)c1nc(C(=O)Nc2cccc(C(=O)O)c2)c(CCC23CC4CC(CC(C4)C2)C3)[nH]1 | 1.45 |  | 
15 | Cc1ccccc1-c1nc(C(=O)Nc2cccc(C(=O)O)c2)c(CCC(C)C)[nH]1 | 0.661 | 8.32 | Kb [7]: 0.0263 µM
16 | O=C(O)c1cccc(NC(=O)c2[nH]c(C3CCCCCCCCCCC3)nc2CCC23CC4CC(CC(C4)C2)C3)c1 |  |  | pA2 [1]: inactive
17 | Cc1cccc(NC(=O)c2[nH]c(-c3ccccc3C)nc2CCC23CC4CC(CC(C4)C2)C3)c1 |  | > 100 | 
18 | Cc1ccccc1-c1nc(C(=O)Nc2cccc(C(=O)O)c2)c(CCC2CCCCC2)[nH]1 | 0.295 | 0.617 | 

Row | SMILES | Ki [2] [µM] | Ki [3] [µM] | also measured
19 | O=C(O)c1cccc(NC(=O)c2cc(-c3ccc4ccccc4c3)[nH]c2CC2CCCCCC2)c1 | 3.02 |  | pA2 [1]: inactive
20 | Cc1ccc(NC(=O)c2[nH]c(C3(C)CCCCC3)nc2CCC23CC4CC(CC(C4)C2)C3)cc1C(=O)O |  | 0.00331 | inhibition [8]: 54%; logD [4]: 4.91; IC50 [6]: 0.0112 µM
21 | COC(=O)c1cccc(NC(=O)c2[nH]c(-c3ccccc3C)nc2CCC23CC4CC(CC(C4)C2)C3)c1 |  | > 100 | 
22 | O=C(O)c1cccc(NC(=O)c2[nH]c(C3CCCC3)nc2CCC23CC4CC(CC(C4)C2)C3)c1 | 0.525 | 0.0398 | 
23 | Cc1ccccc1-c1nc(C(=O)Nc2cccc(CCC(=O)O)c2)c(CCC23CC4CC(CC(C4)C2)C3)[nH]1 | 0.302 | 0.00692 | 
24 | Cc1ccc(-c2nc(C(=O)Nc3cccc(C(=O)O)c3)c(CCC34CC5CC(CC(C5)C3)C4)[nH]2)c(C)c1 | 0.617 |  | 
25 | CNc1cccc(NC(=O)c2[nH]c(-c3ccccc3C)nc2CCC23CC4CC(CC(C4)C2)C3)c1 |  | 11.2 | 
26 | O=C(O)c1cccc(NC(=O)c2[nH]c(-c3ccccc3)nc2CCC23CC4CC(CC(C4)C2)C3)c1 | 1.32 | 0.316 | 
27 | O=C(O)c1cccc(NC(=O)c2[nH]c(C3CCCCCC3)nc2CCC23CC4CC(CC(C4)C2)C3)c1 | 0.126 |  | 
28 | Cc1ccccc1-c1nc(C(=O)Nc2cccc(CC(=O)O)c2)c(CCC23CC4CC(CC(C4)C2)C3)[nH]1 | 0.398 |  | pA2 [1]: inactive
29 | Cc1ccccc1-c1cc(C(=O)Nc2cccc(C(=O)O)c2)c(CCC23CC4CC(CC(C4)C2)C3)[nH]1 | 2.19 |  | pA2 [1]: inactive
30 | Cc1ccc(NC(=O)c2nc(-c3ccccc3C)[nH]c2CCC23CC4CC(CC(C4)C2)C3)cc1C(=O)O | 0.417 |  | Kb [7]: 0.0331 µM
31 | CC(C)(C)c1nc(C(=O)Nc2cccc(C(=O)O)c2)c(CCC23CC4CC(CC(C4)C2)C3)[nH]1 | 2.88 |  | 
32 | O=C(O)c1cccc(NC(=O)c2[nH]c(C3CC3)nc2CCC23CC4CC(CC(C4)C2)C3)c1 | 2.34 |  | 
33 | Cc1cc(C)c(-c2nc(C(=O)Nc3cccc(C(=O)O)c3)c(CCC34CC5CC(CC(C5)C3)C4)[nH]2)c(C)c1 | 0.724 | 0.0269 | 
34 | Cc1cc(C)c(-c2nc(C(=O)Nc3ccc(C)c(C(=O)O)c3)c(CCC34CC5CC(CC(C5)C3)C4)[nH]2)c(C)c1 | 0.123 | 0.00302 | Kb [7]: 0.00331 µM; inhibition [8]: 76%; logD [4]: 4.9; IC50 [6]: 0.0398 µM
35 | Cc1cccc(C)c1-c1nc(C(=O)Nc2cccc(C(=O)O)c2)c(CCC23CC4CC(CC(C4)C2)C3)[nH]1 | > 10 | 0.141 | 
